Source: paper PMC3480690 (The Open Medicinal Chemistry Journal, 2012)

Test system: MCF-7 cells
Experiment: MTT assay, cytotoxicity on MCF-7 cells
Format: cell-based
Conditions: Homo sapiens, MCF7, 24 h, read-out: MTT assay IC50
In short: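 Human breast cancer MCF-7 cells grown in DMEM with 10% FBS, penicillin and streptomycin at 37°C, 5% CO2. 10000 cells per well were seeded, cultured overnight, then exposed to test compound (1-200 µM) for 24 h. MTT at 0.5 mg/ml final was added for 3 h at 37°C. Formazan was dissolved in DMSO and read at 545 nm (630 nm reference). IC50 was taken from concentration-growth inhibition curves.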

Compound `Cc1ccc(-c2cc(C(F)(F)F)nn2-c2ccc(S(N)(=O)=O)cc2)cc1` [Celecoxib] has an IC50 of 87.7 µM.
